Shown are actives, neighbours in structure and some others; about 2.2% of the full set was active somewhere.
FN deposit inh = inhibitors of fibronectin matrix deposition, primary screen, AH1F cells, Alexa488-fibronectin fluorescence, plate reader. AH1F fibroblasts, overnight. inhibition, % at 12.6 µM. 350,000 compounds, 0.086% hits;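 active means mean inhibition across replicates of 30% or more, regardless of how many single replicates reach that level; inconclusive means mean under 30% yet at least half of replicates reach 30%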;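 further: positive control wells lacked labelled fibronectin entirely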
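Material: AH1F fibroblasts assembling fluorescent fibronectin matrix; amount: 10000 AH1F cells/well; medium: DMEM, 2% serum; reagent: Alexa488-fibronectin, 24 nM final in well; dosing: single compound dose, delivered by pin transfer; incubation: 1 h adhesion, overnight exposure; detection: fluorescence after three HBSS washes, excitation 485 nm, emission 525 nm; measure: fibronectin deposition inhibition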
rRNA inh HTS = reduced GFP signal of wild-type E. coli, primary screen, bacterial rRNA inhibitor project, GFP/RFP fluorescence, OD600, single point | E. coli WT GFP vs humanized-ribosome RFP mutants, 24 h; hits give low values; DMSO median 0, no signal -100 | GFP signal change (wild-type ribosome), % (no concentration beside the values) | 350,000 compounds, 1.6% hits | AID 720706, 2013;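 active means significant combined selectivity score with lowered wild-type GFP, culture density cut under 30%, mutant RFP and density less affected; inactive means any of these conditions unmet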
Env fusion inh = inhibitors of HIV-1 Env-driven cell-cell fusion, primary screen, HeLa-JRFL effector, CEM21 target cells, luciferase; inhibition, % at 12.3 µM; 360,000 compounds, 1.1% hits; AID 651610, 2012;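 active means mean replicate inhibition score of at least 50 and every replicate individually at or above 50; inconclusive means only one of the two criteria met; inactive means mean below 50 and not all replicates reaching 50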;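 further: 0% = plate neutral controls and 100% = maraviroc near 300 nM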
ERp5 block = inhibitors of ERp5-driven insulin aggregation, primary screen, biochemical, turbidity, absorbance 650 nm, single point; Protein disulfide-isomerase A6 (Homo sapiens), Q15084; AID 651711, 2012; inhibition, % at 9.99 µM; 350,000 compounds, 0.05% hits; 90 min;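 active means mean replicate inhibition above about 25%, with every replicate also reaching it, limit read from the data, passing the limit was not always enough; inconclusive means only one of those two criteria met; inactive means neither criterion met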
Target sequence (Q15084 whole entry, looked up): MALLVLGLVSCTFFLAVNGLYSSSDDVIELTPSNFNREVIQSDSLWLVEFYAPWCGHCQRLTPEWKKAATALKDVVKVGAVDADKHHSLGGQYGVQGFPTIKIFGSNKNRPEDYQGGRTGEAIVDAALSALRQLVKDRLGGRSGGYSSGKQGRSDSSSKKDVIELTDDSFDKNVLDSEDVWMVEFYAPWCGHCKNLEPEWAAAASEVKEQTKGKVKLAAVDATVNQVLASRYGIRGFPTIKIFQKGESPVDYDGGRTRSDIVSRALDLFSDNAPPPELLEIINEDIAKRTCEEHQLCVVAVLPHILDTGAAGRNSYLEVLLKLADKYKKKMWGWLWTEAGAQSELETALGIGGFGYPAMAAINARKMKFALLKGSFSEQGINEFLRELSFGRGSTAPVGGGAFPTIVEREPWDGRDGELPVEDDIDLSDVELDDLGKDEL
PvdQ acylase = P. aeruginosa PvdQ acylase inhibitors, primary screen, biochemical, fluorescence, plate reader and imaging, single point. PvdQ acylase [Pseudomonas aeruginosa LESB58]. AID 488965, 2010. 340,000 compounds, 0.063% hits. purified PvdQ acylase. inhibition, % at 10 µM; in the data active means inhibition above about 30%, passing the limit was not always enough; inconclusive means no clear call, values can overlap the other calls;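 further: 0% = vehicle neutral wells and 100% = reference inhibitor wells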
PDI inh = inhibitors of human PDI, primary screen, biochemical, turbidity, single point, plate reader | Protein disulfide-isomerase (Homo sapiens), P07237 | PDI insulin aggregation turbidity, A650, 90 min | inhibition, % at 10 µM | 350,000 compounds, 0.052% hits | AID 588391, 2011;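 active means mean inhibition across replicates of 30% or more, whatever share of single replicates reach that level; inconclusive means mean inhibition below 30% while every single replicate reaches 30%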
Numbers without * were called inactive; ? = inconclusive; · = no result given; [ ] = remark or other dose.

SMILES	FN deposit inh	rRNA inh HTS	Env fusion inh	ERp5 block	PvdQ acylase	PDI inh
C(=N\Nc1nc2ccccc2[nH]1)/c1c[nH]c2ccccc12	·	·	·	·	1	3
Cc1cccc2cc(C#N)c(NCCNC(=O)NC3CCCCC3)nc12	5	·	9	·	-10	7
COC(=O)c1c(C)nc(C)c(C(=O)OC)c1-c1ccsc1	8	-40*	4	3	·	-1
O=C(NC(=S)NCc1ccc(-c2nc3ccccc3s2)cc1)c1ccco1	11	·	-18	·	6	14
C[C@H](CO)N1C[C@H](C)[C@@H](CN(C)C(=O)Nc2cccc3ccccc23)OCCCC[C@H](C)Oc2ccc(NC(=O)Nc3ccc(F)cc3)cc2C1=O	5	0	21[16.7 µM]	-1	·	·
CNC(=S)N(Cc1ccc(Cl)cc1)Cc1cccs1	10	-43*	19	0	-12	-2
CC1=C(C(=O)OCc2ccccc2)C(c2ccc(Br)cc2)NC(=O)N1CCCCCC(=O)O (stereo unspecified)	6	-26*	-39	5	2	5
C[C@H]1CN([C@@H](C)CO)C(=O)c2cc(NS(=O)(=O)c3cn(C)cn3)ccc2O[C@H]1CN(C)S(=O)(=O)c1ccc(Cl)cc1	·	2	-7[16.7 µM]	-2	·	·
C[C@H]1CN([C@@H](C)CO)C(=O)c2ccccc2-c2ccccc2CO[C@H]1CN(C)S(=O)(=O)c1ccc(Cl)cc1	-14	-4	55*[16.7 µM]	6	·	·
C[C@@H]1CN([C@@H](C)CO)S(=O)(=O)c2ccc(C#Cc3cccnc3)cc2O[C@H]1CN(C)C(=O)CN(C)C	2	4	18[16.7 µM]	54*	·	·
CCCC(=O)N1CCC2(CC1)CN(Cc1ccc(Cl)cc1)[C@H](CO)c1[nH]c3cc(OC)ccc3c12	-14	-2	·	-3	·	·
COCCNC(=O)C[C@H]1CC[C@@H](NS(=O)(=O)c2ccc(C)cc2)[C@H](CO)O1	5	0	8[16.7 µM]	2	·	·
CCCC1CC(C(=O)NC(C(C)Cl)C2OC(SC)C(O)C(O)C2O)N(C)C1 (stereo unspecified)	0	-32*	42	5	7	-3
COc1cccc(Cn2c(-c3nonc3N)nc3ccccc32)c1	·	·	·	·	1	-5
CC(C)CC#Cc1ccc([C@@H]2[C@@H](CO)N3C(=O)CN(S(C)(=O)=O)C[C@H]23)cc1	·	3	·	·	·	·
CCC1(C)Cc2ccccc2-c2nc(SC)[nH]c(=O)c21 (stereo unspecified)	-7	1	80*	-6	-4	4
C[C@@H]1CN(C)C(=O)Cc2cc(N)ccc2O[C@H]1CN(C)C(=O)OC(C)(C)C	-15	-2	·	·	·	·
CC(C)NC(=O)N1[C@H](CO)[C@@H](c2ccccc2)C12CN(C(=O)Cc1ccccc1)C2	·	-1	·	3	·	·
O=C(C[C@@H]1C[C@H]2c3cc(NC(=O)CC4CC4)ccc3O[C@H]2[C@@H](CO)O1)NCCc1ccccc1	-12	3	9[16.7 µM]	-1	·	·
CC(C)NC(=O)N(C)C[C@@H]1Oc2ncc(C#CC3CCCCC3)cc2C(=O)N([C@H](C)CO)C[C@H]1C	·	0	6[16.7 µM]	·	·	·
CN(C)CC(=O)N1[C@H](CO)[C@H](c2ccccc2)C12CN(C(=O)c1cccc(F)c1)C2	·	4	·	0	·	·
C[C@H]1CCCCO[C@@H](CN(C)Cc2ccccc2)[C@@H](C)CN([C@@H](C)CO)C(=O)c2cc(NC(=O)c3ccncc3)ccc2O1	1	·	-7[16.7 µM]	9	·	·
C/C=C/c1ccc2c(c1)[C@H]1[C@H](CCN1C(=O)C1CC1)[C@@H](CO)N2	-2	1	·	1	·	·
O=C(O)c1cccc(-c2ccc(/C=N/Nc3ccc([N+](=O)[O-])cc3)o2)c1	3	-38*	-11	-1	5	2
Cc1cc(C(=O)N2CCC(Cc3ccccc3)CC2)ccc1[N+](=O)[O-]	·	-31*	·	2	15	-4
SMILES	FN deposit inh	rRNA inh HTS	Env fusion inh	ERp5 block	PvdQ acylase	PDI inh
CN(Cc1ccc(F)cc1)Cc1nc(-c2ccccc2)no1	18	-18	3	-6	-12	-1
O=C(NC1CCCCC1)N1CC(=O)N2[C@H](CO)[C@@H](c3ccc(-c4cccnc4)cc3)[C@H]2C1	-4	5	·	1	·	·
N#CC(c1ccc(Cl)cc1)c1ccc2c(C(F)(F)F)cc(C(F)(F)F)nc2n1 (stereo unspecified)	·	·	·	·	-15	-12
O=C(NC1CCCC1)c1cccc(Cl)c1	-1	4	-2	13	70*	1
CCOC(=O)CN(C(=O)CSc1nnc(COc2ccc(OC)cc2)n1CC)c1ccccc1	3	-27*	15	5	1	8
CCN(CC(=O)NC(=O)NCc1ccccc1)Cc1ccccc1	·	-23*	17	1	-9	-2
COc1ccccc1NC(=O)c1ccc(C(=O)c2ccccc2)o1	-8	-32*	9	-6	-15	-5
CCc1ccc(NC(=O)C2=CC(c3ccc(OC)c(OC)c3)=NS(=O)(=O)N2C)cc1	1	-6	56*	-22	-4	·
CCCNC(=O)C[C@H]1C[C@H]2c3cc(NC(=O)c4cccnc4)ccc3O[C@H]2[C@@H](CO)O1	-3	3	8[16.7 µM]	·	·	·
COc1cccc(C2C3=C(CCCC3=O)Nc3nc(-c4cc(OC)c(OC)c(OC)c4)nn32)c1 (stereo unspecified)	-5	·	6	·	-13	-5
CCc1cc(OCCCCNCc2ccccc2)ccc1Cl	5	·	·	·	-9	54*
COC(=O)c1cc(C(=O)OC)n(Cc2ccc(F)cc2)c1C	12	-40*	3	0	5	-5
O=S1(=O)CCO[C@H]2Cc3ccccc3[C@H]2N1Cc1cccc(C(F)(F)F)c1	3	-15	66*	-4	0	3
CCC(=O)Nc1ccc2c(c1)C(=O)N(C)[C@H]1CC[C@@H](CC(=O)N[C@@H](C)c3ccccc3)O[C@H]1CO2	-8	-3	2[16.7 µM]	1	·	·
C/C=C/c1cnc2c(c1)C(=O)N([C@@H](C)CO)C[C@@H](C)[C@@H](CN(C)C(=O)C1CC1)O2	·	6	6[16.7 µM]	·	·	·
C[C@@H]1CN([C@H](C)CO)S(=O)(=O)c2ccc(-c3cncnc3)cc2O[C@@H]1CN(C)C(=O)Cc1cccnc1	-14	8	-14[16.7 µM]	2	·	·

Bioassay records as filed in PubChem BioAssay.
